From ChEMBL document CHEMBL4371006, “Discovery of N-[4-(Quinolin-4-yloxy)phenyl]benzenesulfonamides as Novel AXL Kinase Inhibitors” (J Med Chem, 2018) come the findings set out here.

The subject of data set [1] is MDA-MB-231. In words: Antimigratory activity against human MDA-MB-231 cells assessed as inhibition of large cell aggregate formation after 5 hrs by matrigel assay. Format: functional, cell-based. To be noted: MDA-MB-231, 5 h. Summed up: (§1)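 MDA-MB-231 cells (7000/well) seeded on polymerized 3 mg/mL Matrigel (set ≥16 h at 37°C) in serum-free medium; inhibitor added at seeding, aggregates forming over 5 h.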

Data set [2] has as its target T1, Hepatocyte growth factor receptor (Homo sapiens, UniProt P08581). In words: Inhibition of c-MET (unknown origin).
Data set [3] addresses T2, Tyrosine-protein kinase receptor UFO (Homo sapiens, UniProt P30530).
T2 sequence (P30530 whole entry): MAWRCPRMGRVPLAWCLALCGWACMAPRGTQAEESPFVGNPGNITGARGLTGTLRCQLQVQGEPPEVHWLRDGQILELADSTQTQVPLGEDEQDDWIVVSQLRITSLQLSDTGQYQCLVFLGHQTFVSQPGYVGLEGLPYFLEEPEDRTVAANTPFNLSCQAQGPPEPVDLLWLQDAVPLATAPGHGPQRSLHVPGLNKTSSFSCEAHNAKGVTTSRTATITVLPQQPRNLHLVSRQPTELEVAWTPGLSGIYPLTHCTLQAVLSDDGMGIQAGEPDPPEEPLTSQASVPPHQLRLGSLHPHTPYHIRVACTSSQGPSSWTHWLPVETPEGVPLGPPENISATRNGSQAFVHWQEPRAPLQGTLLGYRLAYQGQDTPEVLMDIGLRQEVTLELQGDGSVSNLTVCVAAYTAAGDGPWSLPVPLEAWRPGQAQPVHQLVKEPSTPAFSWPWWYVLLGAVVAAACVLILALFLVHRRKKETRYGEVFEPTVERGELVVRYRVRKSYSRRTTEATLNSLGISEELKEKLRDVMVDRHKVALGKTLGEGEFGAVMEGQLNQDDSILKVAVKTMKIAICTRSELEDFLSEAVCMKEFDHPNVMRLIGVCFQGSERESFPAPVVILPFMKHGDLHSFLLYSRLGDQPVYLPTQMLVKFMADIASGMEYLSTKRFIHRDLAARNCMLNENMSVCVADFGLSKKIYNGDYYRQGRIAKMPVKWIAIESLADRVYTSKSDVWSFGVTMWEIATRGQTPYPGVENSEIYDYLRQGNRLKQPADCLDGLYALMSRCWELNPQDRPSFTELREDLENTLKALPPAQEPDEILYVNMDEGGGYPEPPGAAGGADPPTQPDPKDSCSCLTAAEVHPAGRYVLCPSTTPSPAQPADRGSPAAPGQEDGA
In words: Inhibition of AXL (unknown origin).

Data set [4] relates to MDA-MB-231. The data set can be described thus: Anti-invasive activity against human MDA-MB-231 cells up to 3 uM after 5 hrs by matrigel assay. Format: functional, cell-based. Put shortly:
as §1

Data set [5] has as its target T3, Proto-oncogene tyrosine-protein kinase Src (Homo sapiens, UniProt P12931). The data set can be described thus: Inhibition of SRC (unknown origin).
In data set [6] the test system is MDA-MB-231. In words: Antimigratory activity against human MDA-MB-231 cells after 3.5 hrs by microscopy based Boyden chamber assay. It counts as functional, cell-based. To be noted: MDA-MB-231, 3.5 h. Put shortly: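 Modified Boyden chamber: MDA-MB-231 cells plated in 0.1% FCS medium, migrating through 8 µm pore membrane toward 1% FCS chemoattractant for 3.5 h; transmigrated cells counted microscopically in at least 5 random fields per well.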

Data set [7] concerns the target T4, Epidermal growth factor receptor (Homo sapiens, UniProt P00533). The data set can be described thus: Inhibition of wild type EGFR (unknown origin).
Data set [8] is described as follows: Selectivity ratio of compound effect for anti-invasive activity against human MDA-MB-231 cells to IC50 for AXL (unknown origin) phosphorylation.
The target of data set [9] is T2, Tyrosine-protein kinase receptor UFO. The data set can be described thus: Inhibition of AXL (unknown origin) phosphorylation after 1 hr by ELISA. For orientation: In an ELISA, binding on a coated surface is turned into a signal by an enzyme label.
Data set [10] can be described thus: Ratio of IC50 for antimigratory activity against human MDA-MB-231 cells after 3.5 hrs by microscopy based Boyden chamber assay to IC50 for inhibition of AXL (unknown origin).
In data set [11] the target is Receptor-interacting serine/threonine-protein kinase 2 (Homo sapiens, UniProt O43353). In words: Binding affinity to wild-type human partial length RIPK2 (M1 to K310 residues) expressed in bacterial expression system assessed as residual binding level at 5 umol/L by Kinomescan method.
Chain of Receptor-interacting serine/threonine-protein kinase 2 (O43353 whole entry, the tested form may be a part): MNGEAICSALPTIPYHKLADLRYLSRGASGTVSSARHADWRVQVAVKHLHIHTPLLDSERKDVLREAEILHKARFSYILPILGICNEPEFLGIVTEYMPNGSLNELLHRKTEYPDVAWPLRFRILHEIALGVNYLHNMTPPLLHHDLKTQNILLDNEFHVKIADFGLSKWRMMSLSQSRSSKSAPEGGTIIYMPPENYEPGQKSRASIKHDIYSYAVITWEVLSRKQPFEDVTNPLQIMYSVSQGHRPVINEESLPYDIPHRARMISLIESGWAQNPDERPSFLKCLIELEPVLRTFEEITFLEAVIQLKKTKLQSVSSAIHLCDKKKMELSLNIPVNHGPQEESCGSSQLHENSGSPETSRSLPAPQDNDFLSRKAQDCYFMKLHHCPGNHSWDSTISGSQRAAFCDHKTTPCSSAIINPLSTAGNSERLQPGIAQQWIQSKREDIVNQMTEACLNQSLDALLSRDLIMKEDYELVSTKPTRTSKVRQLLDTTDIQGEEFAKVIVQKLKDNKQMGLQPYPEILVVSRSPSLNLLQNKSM
Data set [12] concerns the target T1, Hepatocyte growth factor receptor. The data set can be described thus: Binding affinity to wild type human partial length c-MET (D1010 to S1367 residues) expressed in bacterial expression system assessed as residual binding level at 5 umol/L by Kinomescan method.
The target of data set [13] is T4, Epidermal growth factor receptor. In words: Binding affinity to wild-type human partial length EGFR (R669 to V1011 residues) expressed in bacterial expression system assessed as residual binding level at 5 umol/L by Kinomescan method.
Data set [14] has as its target T3, Proto-oncogene tyrosine-protein kinase Src. In words: Binding affinity to wild-type human partial length SRC (L240 to L536 residues) expressed in bacterial expression system assessed as residual binding level at 5 umol/L by Kinomescan method.
Data set [15] addresses Protein-tyrosine kinase 6 (Homo sapiens) (UniProt Q13882). In words: Binding affinity to wild-type human partial length BRK (L166 to T451 residues) expressed in bacterial expression system assessed as residual binding level at 5 umol/L by Kinomescan method.
For data set [16], the target named is Mast/stem cell growth factor receptor Kit (Homo sapiens) (UniProt P10721). In words: Binding affinity to wild type human partial length c-KIT (I571 to D952 residues) expressed in bacterial expression system assessed as residual binding level at 5 umol/L by Kinomescan method.
Chain of Mast/stem cell growth factor receptor Kit (Homo sapiens) (P10721 whole entry, the tested form may be a part): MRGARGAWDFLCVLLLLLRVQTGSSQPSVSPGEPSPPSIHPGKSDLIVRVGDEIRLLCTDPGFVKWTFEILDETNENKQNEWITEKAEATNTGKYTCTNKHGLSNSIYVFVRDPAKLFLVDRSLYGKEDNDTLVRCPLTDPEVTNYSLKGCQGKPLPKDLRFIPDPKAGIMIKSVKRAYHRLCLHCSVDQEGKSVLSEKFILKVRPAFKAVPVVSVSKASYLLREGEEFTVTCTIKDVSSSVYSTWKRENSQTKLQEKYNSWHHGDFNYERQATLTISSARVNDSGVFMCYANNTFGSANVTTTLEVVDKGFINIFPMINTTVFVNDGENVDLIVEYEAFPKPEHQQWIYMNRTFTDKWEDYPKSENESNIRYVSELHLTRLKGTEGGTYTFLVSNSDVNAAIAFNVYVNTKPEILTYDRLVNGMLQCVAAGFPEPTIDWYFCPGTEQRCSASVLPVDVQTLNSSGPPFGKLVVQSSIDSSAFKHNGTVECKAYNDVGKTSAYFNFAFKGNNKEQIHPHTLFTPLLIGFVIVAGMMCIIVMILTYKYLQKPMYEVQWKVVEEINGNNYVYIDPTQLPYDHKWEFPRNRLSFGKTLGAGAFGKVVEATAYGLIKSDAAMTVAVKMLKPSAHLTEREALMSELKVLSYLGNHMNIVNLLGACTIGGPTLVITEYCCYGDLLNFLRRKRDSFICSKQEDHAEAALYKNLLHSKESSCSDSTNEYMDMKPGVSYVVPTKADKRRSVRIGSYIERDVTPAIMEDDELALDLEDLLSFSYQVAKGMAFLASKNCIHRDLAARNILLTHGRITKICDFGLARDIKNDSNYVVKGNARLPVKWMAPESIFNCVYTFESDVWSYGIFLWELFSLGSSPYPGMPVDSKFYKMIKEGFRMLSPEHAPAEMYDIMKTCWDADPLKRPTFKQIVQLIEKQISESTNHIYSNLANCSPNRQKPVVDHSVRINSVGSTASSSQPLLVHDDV
The target of data set [17] is Tyrosine-protein kinase ABL1 (Homo sapiens) (UniProt P00519). In words: Binding affinity to wild-type human phosphorylated ABL1 (S229 to K512 residues) expressed in mammalian expression system assessed as residual binding level at 5 umol/L by Kinomescan method.
Data set [18] has as its target Platelet-derived growth factor receptor beta (Homo sapiens) (UniProt P09619). The data set can be described thus: Binding affinity to wild-type human partial length PDGFRB (V582 to Y1009 residues) expressed in bacterial expression system assessed as residual binding level at 5 umol/L by Kinomescan method.
Data set [19] has as its target Tyrosine-protein kinase receptor UFO (Homo sapiens) (UniProt P30530). The data set can be described thus: Binding affinity to wild-type human partial length AXL (R497 to Y821 residues) expressed in bacterial expression system assessed as residual binding level at 5 umol/L by Kinomescan method.
The target of data set [20] is Serine/threonine-protein kinase 10 (Homo sapiens, UniProt O94804). The data set can be described thus: Binding affinity to wild-type human partial length LOK (E16 to V314 residues) expressed in bacterial expression system assessed as residual binding level at 5 umol/L by Kinomescan method.
For data set [21], the target named is Tyrosine-protein kinase Lck (Homo sapiens) (UniProt P06239). The data set can be described thus: Binding affinity to wild-type human partial length LCK (R207 to P509 residues) expressed in bacterial expression system assessed as residual binding level at 5 umol/L by Kinomescan method.
Data set [22] addresses Platelet-derived growth factor receptor alpha (Homo sapiens) (UniProt P16234). In words: Binding affinity to wild-type human partial length PDGFRA (V575 to D1002 residues) expressed in mammalian expression system assessed as residual binding level at 5 umol/L by Kinomescan method.
Data set [23] concerns the target Macrophage colony-stimulating factor 1 receptor (Homo sapiens) (UniProt P07333). In words: Binding affinity to wild-type human partial length CSF1R (I564 to S939 residues) expressed in bacterial expression system assessed as residual binding level at 5 umol/L by Kinomescan method.
Data set [24] addresses Tyrosine-protein kinase Blk (Homo sapiens) (UniProt P51451). In words: Binding affinity to wild-type human partial length BLK (G211 to L503 residues) expressed in bacterial expression system assessed as residual binding level at 5 umol/L by Kinomescan method.
Data set [25] concerns the target Epithelial discoidin domain-containing receptor 1 (Homo sapiens) (UniProt Q08345). The data set can be described thus: Binding affinity to wild-type human partial length DDR1 (R565 to V876 residues) expressed in bacterial expression system assessed as residual binding level at 5 umol/L by Kinomescan method.
The test system of data set [26] is MDA-MB-231. In words: Antitumor activity against human MDA-MB-231 cells xenografted in mouse assessed as tumor growth inhibition at 10 mg/kg, iv administered 3 times per week measured 3 times per week starting at day 12. It counts as functional, organism-based. Summed up: (§2)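 Female SCID/Beige mice inoculated with 2 x 10^6 MDA-MB-231 cells in HBSS:Matrigel (1:1) into third mammary fat pad under ketamine/xylazine. Test agent 30 mg/kg ip twice daily (12 h apart) in PEG400/H2O 70:30, or paclitaxel 10 mg/kg iv three times weekly; 10 mice/group. Tumors measured three times weekly from day 12; lungs and lymph nodes excised, formalin-fixed, nodes H&E-scored (mean ± SEM).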

Data set [27] relates to MDA-MB-231. In words: Antimetastatic activity against human MDA-MB-231 cells xenografted in mouse assessed as reduction in lymph node infiltrates at 10 mg/kg, iv administered 3 times per week measured 3 times per week starting at day 12 by hematoxylin and eosin staining based assay. It counts as functional, organism-based. Summed up:
as §2

The subject of data set [28] is MDA-MB-231. The data set can be described thus: Antimetastatic activity against human MDA-MB-231 cells xenografted in mouse assessed as reduction in lung metastasis at 10 mg/kg, iv administered 3 times per week measured 3 times per week starting at day 12 by hematoxylin and eosin staining based assay relative to control. Format: functional. Set-up: scale not given: the % may be the effect or the level left. Summed up: as §2

Data set [29] in a line: Toxicity in SCID/beige mouse xenografted with human MDA-MB-231 cells assessed as body weight gain at 10 mg/kg, iv administered 3 times per week measured 3 times per week starting at day 12. Format: organism-based. The conditions noted are these: in vivo.

pIC50: −log10 of the molar value. The source made the active and inactive calls. No cut-off for these calls is given here.

A word on the pIC50: it is −log10 of the IC50, conventionally taken in molar units.

T4 sequence (P00533 whole entry): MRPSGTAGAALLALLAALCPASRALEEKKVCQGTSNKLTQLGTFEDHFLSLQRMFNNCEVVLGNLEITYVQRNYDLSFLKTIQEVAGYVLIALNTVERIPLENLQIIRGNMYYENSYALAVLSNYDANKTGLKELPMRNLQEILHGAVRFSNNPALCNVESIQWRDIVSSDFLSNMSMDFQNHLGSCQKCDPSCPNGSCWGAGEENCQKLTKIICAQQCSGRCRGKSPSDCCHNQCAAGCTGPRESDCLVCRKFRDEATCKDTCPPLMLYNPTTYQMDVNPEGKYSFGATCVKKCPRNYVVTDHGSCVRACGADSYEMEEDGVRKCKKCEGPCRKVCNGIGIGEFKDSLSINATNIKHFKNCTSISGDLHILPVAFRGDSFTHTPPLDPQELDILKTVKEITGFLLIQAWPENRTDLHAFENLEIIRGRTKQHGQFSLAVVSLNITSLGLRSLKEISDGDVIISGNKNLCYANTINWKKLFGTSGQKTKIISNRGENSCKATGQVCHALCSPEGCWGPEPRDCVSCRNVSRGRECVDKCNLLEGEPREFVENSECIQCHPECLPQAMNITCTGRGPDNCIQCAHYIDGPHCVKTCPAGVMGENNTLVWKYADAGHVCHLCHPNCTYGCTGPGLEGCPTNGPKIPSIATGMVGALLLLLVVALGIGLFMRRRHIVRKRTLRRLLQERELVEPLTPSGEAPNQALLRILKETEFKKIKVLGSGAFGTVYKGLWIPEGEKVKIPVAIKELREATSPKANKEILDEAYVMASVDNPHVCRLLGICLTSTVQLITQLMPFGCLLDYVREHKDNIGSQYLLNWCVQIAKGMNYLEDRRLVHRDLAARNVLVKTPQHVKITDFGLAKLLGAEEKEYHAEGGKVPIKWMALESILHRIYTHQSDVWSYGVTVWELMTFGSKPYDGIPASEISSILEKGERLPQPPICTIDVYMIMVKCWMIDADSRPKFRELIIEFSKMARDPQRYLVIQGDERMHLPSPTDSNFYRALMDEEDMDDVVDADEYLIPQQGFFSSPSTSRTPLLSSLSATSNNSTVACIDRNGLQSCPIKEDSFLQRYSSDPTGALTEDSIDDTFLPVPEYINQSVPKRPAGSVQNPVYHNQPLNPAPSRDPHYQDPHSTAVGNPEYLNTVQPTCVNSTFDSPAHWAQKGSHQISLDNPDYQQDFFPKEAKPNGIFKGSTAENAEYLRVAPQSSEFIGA
T3 sequence (P12931 2-536 limits assumed): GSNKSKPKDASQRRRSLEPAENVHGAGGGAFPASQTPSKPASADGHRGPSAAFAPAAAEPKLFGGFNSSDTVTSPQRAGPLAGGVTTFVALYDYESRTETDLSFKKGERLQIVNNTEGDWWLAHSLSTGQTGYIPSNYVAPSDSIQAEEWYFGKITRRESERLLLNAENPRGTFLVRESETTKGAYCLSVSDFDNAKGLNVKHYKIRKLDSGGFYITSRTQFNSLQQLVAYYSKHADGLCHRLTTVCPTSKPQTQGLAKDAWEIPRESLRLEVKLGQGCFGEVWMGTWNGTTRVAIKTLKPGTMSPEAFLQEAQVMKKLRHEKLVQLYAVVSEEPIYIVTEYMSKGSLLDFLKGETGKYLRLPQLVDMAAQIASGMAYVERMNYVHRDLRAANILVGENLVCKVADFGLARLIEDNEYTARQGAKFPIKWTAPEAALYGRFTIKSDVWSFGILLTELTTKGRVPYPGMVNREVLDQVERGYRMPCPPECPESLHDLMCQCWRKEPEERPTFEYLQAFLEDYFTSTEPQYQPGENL
T1 sequence (P08581 whole entry): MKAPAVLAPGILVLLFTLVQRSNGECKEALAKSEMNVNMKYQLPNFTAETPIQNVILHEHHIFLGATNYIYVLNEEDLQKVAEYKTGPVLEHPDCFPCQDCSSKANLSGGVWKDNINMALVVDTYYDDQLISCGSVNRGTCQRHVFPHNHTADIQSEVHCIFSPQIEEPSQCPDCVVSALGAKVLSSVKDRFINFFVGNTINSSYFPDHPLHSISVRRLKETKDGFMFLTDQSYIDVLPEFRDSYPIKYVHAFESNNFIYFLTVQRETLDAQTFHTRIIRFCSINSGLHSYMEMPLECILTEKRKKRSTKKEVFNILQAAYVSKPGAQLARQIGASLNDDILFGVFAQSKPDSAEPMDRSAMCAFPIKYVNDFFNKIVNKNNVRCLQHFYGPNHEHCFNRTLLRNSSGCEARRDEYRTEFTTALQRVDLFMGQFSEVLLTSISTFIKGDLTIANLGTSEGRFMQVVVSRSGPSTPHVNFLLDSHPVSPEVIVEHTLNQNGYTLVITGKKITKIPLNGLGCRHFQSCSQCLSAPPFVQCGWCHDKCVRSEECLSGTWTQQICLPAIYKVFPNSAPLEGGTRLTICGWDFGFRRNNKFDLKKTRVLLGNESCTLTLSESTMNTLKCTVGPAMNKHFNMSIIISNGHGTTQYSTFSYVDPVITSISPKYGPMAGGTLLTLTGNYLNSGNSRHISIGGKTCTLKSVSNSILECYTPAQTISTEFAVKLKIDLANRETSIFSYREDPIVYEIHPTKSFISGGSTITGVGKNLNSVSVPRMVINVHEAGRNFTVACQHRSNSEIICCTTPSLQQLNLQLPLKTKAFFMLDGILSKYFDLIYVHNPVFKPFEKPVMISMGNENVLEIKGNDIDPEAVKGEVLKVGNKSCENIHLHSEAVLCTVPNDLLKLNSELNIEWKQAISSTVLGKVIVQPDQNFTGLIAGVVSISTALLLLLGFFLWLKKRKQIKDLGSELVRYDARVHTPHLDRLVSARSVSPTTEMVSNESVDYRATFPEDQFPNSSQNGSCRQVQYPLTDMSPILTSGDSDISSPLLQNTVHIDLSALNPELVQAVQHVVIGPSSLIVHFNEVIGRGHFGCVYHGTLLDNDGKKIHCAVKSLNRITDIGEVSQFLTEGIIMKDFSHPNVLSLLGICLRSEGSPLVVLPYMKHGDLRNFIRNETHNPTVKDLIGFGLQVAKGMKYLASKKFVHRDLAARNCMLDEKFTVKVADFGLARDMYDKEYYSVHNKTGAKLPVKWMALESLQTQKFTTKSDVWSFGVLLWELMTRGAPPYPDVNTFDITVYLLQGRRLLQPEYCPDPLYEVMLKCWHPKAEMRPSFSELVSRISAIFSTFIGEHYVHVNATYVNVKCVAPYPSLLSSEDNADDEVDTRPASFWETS
Chain of Protein-tyrosine kinase 6 (Homo sapiens) (Q13882 whole entry, looked up, the tested form may be a part): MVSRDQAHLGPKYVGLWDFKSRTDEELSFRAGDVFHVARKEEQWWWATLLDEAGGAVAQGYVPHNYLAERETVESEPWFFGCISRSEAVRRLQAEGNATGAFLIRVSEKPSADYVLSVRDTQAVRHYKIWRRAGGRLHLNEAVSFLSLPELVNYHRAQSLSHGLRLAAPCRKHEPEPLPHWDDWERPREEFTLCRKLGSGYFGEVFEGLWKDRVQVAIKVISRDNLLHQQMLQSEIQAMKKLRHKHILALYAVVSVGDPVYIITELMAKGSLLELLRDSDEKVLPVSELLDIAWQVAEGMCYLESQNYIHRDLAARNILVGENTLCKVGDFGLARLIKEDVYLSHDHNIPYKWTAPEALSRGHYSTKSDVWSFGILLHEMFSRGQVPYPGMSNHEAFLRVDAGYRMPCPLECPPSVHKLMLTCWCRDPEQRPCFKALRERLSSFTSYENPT

Consider `COc1cc2c(Oc3ccc(NS(=O)(=O)c4ccccc4OC(F)(F)F)cc3F)ccnc2cc1OCCCN1CCN(C)CC1`, for which the negative-log IC50 (pIC50) in the data set with MDA-MB-231 [1] was 6.99; in [2] it was 5.81; in data set [3], 7.29; in [5], 5.71; in the data set with MDA-MB-231 [6], 5.37; in data set [7], 5.51. The same compound showed a pIC50 in data set [9] of 7.29. Also, in the data set on MDA-MB-231 [4], the inhibition entry was “Active”. In addition, in data set [8], the Selectivity ratio is 2 - 6. The “Ratio IC50” value in [10] was above 50.

In the case of `COc1cc2c(Oc3ccc(NS(=O)(=O)c4cc(F)ccc4F)cc3F)ccnc2cc1OCC(=O)N(C)C`, the pIC50 in data set [9] was below 6.00.

As to `COc1cc2nccc(Oc3ccc(NS(=O)(=O)c4c(F)cccc4F)c(F)c3)c2cc1OC`, the pIC50 in [9] was below 6.00.

In the case of `COc1cc2c(Oc3ccc(NS(=O)(=O)c4ccccc4C(F)(F)F)cc3F)ccnc2cc1OCCCN1CCC(C)CC1`, the outcome in data set [11], in data set [12], in data set [13], in data set [14], in [15] and in data set [16] was Active. In addition, the outcome in data set [17], in data set [18], in [19], in data set [20], in data set [21] and in data set [22] was Active. Besides, the outcome in [23], in data set [24] and in [25] was Active. Further, the pIC50 is 6.22 in [2], 7.34 in [3], 5.76 in data set [5] and 6.23 in [7]. Further, in data set [10], the “Ratio IC50” value is above 50.

As for `CC(=O)O[C@H]1C(=O)[C@@]2(C)[C@H]([C@H](OC(=O)c3ccccc3)[C@]3(O)C[C@H](OC(=O)[C@H](O)[C@@H](NC(=O)c4ccccc4)c4ccccc4)C(C)=C1C3(C)C)[C@]1(OC(C)=O)CO[C@@H]1C[C@@H]2O` [PACLITAXEL], the TGI result with MDA-MB-231 [26] is “Active”. In addition, the result with MDA-MB-231 [27] was inactive. Moreover, the Activity is 54.3% with MDA-MB-231 [28] and “Toxic” in [29].

For the compound `COc1cc2c(Oc3ccc(NS(=O)(=O)c4ccccc4C(F)(F)F)cc3F)ccnc2cc1OCCCN1CCOCC1`, the result in data set [11], in data set [12], in [13], in data set [14], in data set [15] and in [16] was Active. In addition, the result in [17], in [18], in data set [19], in [20], in data set [21] and in [22] was Active. Also, the outcome in data set [23], in data set [24] and in data set [25] was Active. Further, the pIC50 is 6.47 in data set [2]; 7.68 in [3]; 6.00 in data set [5]; 6.19 in data set [7]; 7.68 in [9]. Further, in data set [10], the “Ratio IC50” value was above 50.

In [9], `COc1cc2nccc(Oc3ccc(NS(=O)(=O)c4ccc(F)c(Cl)c4)c(F)c3)c2cc1OC` showed a pIC50 below 6.00.
